Test results: ChEMBL document CHEMBL1132493, “Synthesis and in vitro evaluation of new 8-amino-1,4-benzoxazine derivatives as neuroprotective antioxidants” (J Med Chem, 1999)

Columns and labels:
HT-22 [1] = experiment: (§1) The concentration producing 50%protection (PC50) was obtained for lactate dehydrogenase (LDH) activity. In vitro neuroprotective activity estimated through their protective effects against L-homocysteic acid(L-HCA) cytotoxicity on murine HT-22 hip pocampal cell cultures and compared to those of exifone; type: functional, Mus musculus
HT-22 [2] = experiment: In vitro neurotoxicity (Maximum Tolerated concentration[MTC]) was measured by (MTT) reduction assay on murine HT-22 hippocampal cell cultures and compared to those of parent exifone; type: functional, Mus musculus
HT-22 [3] = experiment: In vitro neuroprotective activity estimated through their protective effects against L-homocysteic acid(L-HCA) cytotoxicity) on murine HT-22 hippocampal cell cultures and compared to those of exifone. (MTT reduction assay); type: functional, Mus musculus
[4] = Ratio of MTC to PC50 in MTT reduction assay; Safety ratio; type: functional
Method in brief: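 Safety index: MTC divided by PC50, both from MTT reduction in HT-22 cells. MTC comes from 48 h drug exposure alone; PC50 from protection against 48 h 2 mM L-HCA after 1 h pretreatment. Both estimated by linear regression.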

HT-22 [5] = experiment: (§2) In vitro neurotoxicity (concentration producing 50% toxicity [TC50]) was measured by (MTT) reduction assay on murine HT-22 hippocampal cell cultures and compared to those of parent exifone,; type: functional; conditions: Mus musculus, read-out: TC50 (the source's name)
[6] = (§3) In vitro neurotoxicity (Maximum Tolerated concentration[MTC]) was measured by quantification of cellular lysis after measurement of LDH activity released from damaged cells; type: toxicity, cell-based; conditions: mouse, HT-22 cells; read-out: MTC
[7] = (§4) In vitro neurotoxicity (concentration producing 50% toxicity [TC50]) was measured by quantification of cellular lysis after measurement of LDH activity released from damaged cells; type: cell-based; conditions: mouse, HT-22 cells; read-out: TC50 (the source's name)
[8] = Ratio of MTC to PC50 after measurement of LDH activity; Safety ratio; type: functional
Method in brief: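 Safety index: MTC divided by PC50, both from LDH release in HT-22 cells. MTC comes from 48 h drug exposure alone; PC50 from 1 h antioxidant pretreatment followed by 48 h 2 mM L-HCA exposure. Both derived by linear regression.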

HT-22 [9] = experiment: In vitro neurotoxicity (concentration producing 50% toxicity [TC50]) was measured by (MTT) reduction assay on murine HT-22 hippocampal cell cultures and compared to those of parent exifone; type: functional; conditions: Mus musculus, read-out: TC50 (the source's name)
HT-22 [10] = experiment: In vitro neuroprotective activity estimated through their protective effects against L-homocysteic acid(L-HCA) cytotoxicity) on murine HT-22 hippocampal cell cultures and compared to those of exifone(MTT reduction assay); type: functional, Mus musculus
[11] = as §2; type: cell-based; conditions: mouse, HT-22 hippocampal cells; read-out: TC50 (the source's name)
HT-22 [12] = experiment: as §3; type: functional, Mus musculus
HT-22 [13] = experiment: as §4; type: functional; conditions: Mus musculus, read-out: TC50 (the source's name)
HT-22 [14] = experiment: as §1, with “measured by” for “obtained for”, “hippocampal” for “hip pocampal”; type: functional, Mus musculus
HT-22 [15] = experiment: In vitro neuroprotective activity estimated through their protective effects against L-homocysteic acid(L-HCA) cytotoxicity) on murine HT-22 hippocampal cell cultures and compared to those of exifone (MTT reduction assay); type: functional, Mus musculus

O=C(C1=CC=C(O)C2(O)OCC3(CCCC3)N=C12)c1ccccc1 (stereo not drawn)
PC50 (HT-22 [1]): 40.9 µM | MTC (HT-22 [2]): 50 µM | PC50 (HT-22 [3]): 47.4 µM | Ratio [4]: 1.1 | CC50 (HT-22 [5]): 109 µM | MNTC [6]: 50 µM | CC50 [7]: > 250 µM | Ratio [8]: 1.2

CC1(CO)COc2c(NC(CO)CO)ccc(C(=O)c3ccccc3)c2N1 (stereo not drawn)
MNTC [6]: > 250 µM

CC(C)(C)C1COc2c(NCCc3ccccc3)ccc(C(=O)c3ccccc3)c2N1 (stereo not drawn)
PC50 (HT-22 [1]): 8.9 µM | CC50 (HT-22 [9]): > 250 µM | MTC (HT-22 [2]): 100 µM | PC50 (HT-22 [10]): 8.8 µM | Ratio [4]: 11 | MNTC [6]: 250 µM | CC50 [7]: > 250 µM | Ratio [8]: 28

CC(C)CCNc1ccc(C(=O)c2ccccc2)c2c1OCC(C(C)(C)C)N2 (stereo not drawn)
MNTC [6]: 10 µM

O=C(C1=CC=C(O)C2(O)OCC(CO)N=C12)c1ccccc1 (stereo not drawn)
MNTC [6]: 25 µM

CC(C)(C)C1COc2c(NCc3ccccc3)ccc(C(=O)c3ccccc3)c2N1 (stereo not drawn)
MNTC [6]: > 250 µM

CC(C)CCNc1ccc(C(=O)c2ccccc2)c2c1OCC(C)(C)N2
MNTC [6]: 10 µM

CC(C)(C)C1COC2(O)C(O)=CC=C(C(=O)c3ccccc3)C2=N1 (stereo not drawn)
PC50 (HT-22 [1]): 5.8 µM | MTC (HT-22 [2]): 10 µM | CC50 [11]: 17.6 µM | PC50 (HT-22 [3]): 6.5 µM | MTC (HT-22 [12]): 10 µM | Ratio [4]: 1.5 | CC50 (HT-22 [13]): 38.1 µM | Ratio [8]: 1.7

CC(C)CNc1ccc(C(=O)c2ccccc2)c2c1OCC1(CCCC1)N2
CC50 (HT-22 [9]): > 250 µM | PC50 (HT-22 [14]): >10 µM | MTC (HT-22 [2]): 10 µM | PC50 (HT-22 [10]): >10 µM | Ratio [4]: < 1 | MNTC [6]: > 250 µM | CC50 [7]: > 250 µM | Ratio [8]: < 1

O=C(c1ccccc1)c1ccc(NCCO)c2c1NC(CO)(CO)CO2
MNTC [6]: > 250 µM

CC1(C)COc2c(NCCO)ccc(C(=O)c3ccccc3)c2N1
MNTC [6]: 100 µM

O=C(c1ccccc1)c1ccc(NC(CO)CO)c2c1NC(CO)CO2 (stereo not drawn)
MNTC [6]: > 250 µM

CC1(C)COc2c(NCc3ccccc3)ccc(C(=O)c3ccccc3)c2N1
MNTC [6]: > 250 µM

CC1(C)COc2c(NC(CO)CO)ccc(C(=O)c3ccccc3)c2N1
MNTC [6]: > 250 µM

CC(C)CCNc1ccc(C(=O)c2ccccc2)c2c1OCC(c1ccccc1)(c1ccccc1)N2
MNTC [6]: > 250 µM

O=C(c1ccccc1)c1ccc(O)c2c1NC1(CCCC1)CO2
CC50 (HT-22 [9]): 37.5 µM | PC50 (HT-22 [14]): 18.4 µM | MTC (HT-22 [2]): 25 µM | PC50 (HT-22 [15]): 25 µM | Ratio [4]: 1 | MNTC [6]: 25 µM | CC50 [7]: 36.4 µM | Ratio [8]: 1.4

O=C(c1ccccc1)c1ccc(O)c2c1NC(CO)CO2 (stereo not drawn)
MNTC [6]: 10 µM

CC1(CO)COc2c(NCCO)ccc(C(=O)c3ccccc3)c2N1 (stereo not drawn)
MNTC [6]: > 250 µM

O=C(c1ccccc1)c1ccc(NCc2ccccc2)c2c1NC(c1ccccc1)(c1ccccc1)CO2
MNTC [6]: > 250 µM

CC(C)(C)C1COc2c(O)ccc(C(=O)c3ccccc3)c2N1 (stereo not drawn)
MNTC [6]: 5 µM

O=C(c1ccccc1)c1ccc(NCc2ccccc2)c2c1NC1(CCCC1)CO2
CC50 (HT-22 [9]): > 250 µM | PC50 (HT-22 [14]): 7.1 µM | MTC (HT-22 [2]): >250 µM | PC50 (HT-22 [10]): 6.9 µM | Ratio [4]: > 36 | MNTC [6]: > 250 µM | CC50 [7]: > 250 µM | Ratio [8]: > 36
